Laboratory results from ChEMBL document CHEMBL1147977, “UDP acting at P2Y6 receptors is a mediator of microglial phagocytosis” (2007).
Calls of active or inactive are those of the source.

Assays:
[1] = Induction of phagocytosis in Wistar rat microglia assessed as uptake of microspheres at 100 uM after 20 mins by FACS; type: functional
Method in brief: (§1)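 Rat primary cultured microglia incubated with agonist for 20 min, with UDP tested at 5–1,000 μM, in the presence of fluorescent latex microspheres. Bead uptake is quantified by FACS, and results are expressed relative to uptake with 100 μM UDP alone. Values are means ± s.e.m. of about three or four experiments.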

Microglia [2] = test: Reversal of increase drug-induced phagocytosis in Wistar rat microglia assessed as uptake of microspheres by FACS in presence of MRS2578; type: functional, cell-based
Method in brief: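 Microglia incubated 20 min with supernatant from hippocampal neurons treated ±100 μM kainate for 1 h, with or without 1 μM antagonist; fluorescent latex bead uptake measured by flow cytometry; at least four independent experiments.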

Neuron [3] = test: Increase in P2Y6 receptor protein expression in Wistar rat neurons; type: functional, cell-based
Method in brief: (§2)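 Rats given 10 mg kg⁻¹ i.p.; brain sections immunostained for P2Y₆ receptor and co-stained for microglia (OX42), astrocytes (GFAP) or neurons (NeuN) to assess colocalization.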

Hippocampus [4] = test: Induction of neuronal loss in Wistar rat hippocampal CA1 region assessed as increase in number of microglia by immunohistochemical analysis; type: functional, tissue-based
Method in brief: (§3)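 Rats given 10 mg kg⁻¹ i.p.; 72 h later hippocampal sections double-stained with anti-NeuN (neurons) and anti-Iba1 (microglia) to assess CA1 and CA3 neuronal loss and microglial number.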

Hippocampus [5] = test: Induction of phagocytosis in Wistar rat hippocampal CA3 region assessed as increase in number of microglia at 10 mg/kg, ip; type: functional, organism-based; set-up: dose 10 mg/kg
Method in brief: (§4)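 Rats given 10 mg kg⁻¹ i.p.; fluorescent microspheres injected into hippocampal CA3, antagonist injected into CA3 (antisense/mismatch oligonucleotide into third ventricle); microspheres taken up or attached by anti-Iba1-stained microglia counted by confocal microscopy; ANOVA with Scheffe test.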

Neuron [6] = test: Increase in UTP level in Wistar rat hippocampal neuron at 100 uM after 1 hr by HPLC in presence of ARL67156
Hippocampus [7] = test: Reversal of drug-induced phagocytosis in Wistar rat hippocampal CA3 region assessed as increase in number of microglia at 10 mg/kg, ip in presence of MRS2578; type: functional, organism-based; set-up: dose 10 mg/kg; method in brief: as §4
Rattus norvegicus = test: Increase in P2Y6 receptor protein expression in Wistar rat brain at 10 mg/kg, ip after 72 hrs by Western blotting; type: functional, organism-based; set-up: dose 10 mg/kg
Method in brief: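 Rats given 10 mg kg⁻¹ i.p. (saline-injected controls); brains removed 72 h later and hippocampal P2Y₆ receptor protein quantified by western blot; 8 control and 7 treated experiments.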

Neuron [8] = test: Increase in UTP level in Wistar rat hippocampal neuron at 10 mg/kg, ip by microdialysis; type: functional, organism-based; set-up: dose 10 mg/kg; settings: Hippocampus, TDE = time-dependent effect
Microglia [9] = test: Increase in P2Y6 receptor protein expression in Wistar rat microglia; type: functional, cell-based; method in brief: as §2
Hippocampus [10] = test: Induction of neuronal loss in Wistar rat hippocampal CA3 region assessed as increase in number of microglia by immunohistochemical analysis; type: functional, tissue-based; method in brief: as §3
Neuron [11] = test: Induction of neuronal loss in Wistar rat neurons at 10 mg/kg, ip after 2-3 days; type: functional, organism-based; set-up: dose 10 mg/kg
Hippocampus [12] = test: Upregulation of P2Y6 receptor mRNA signals in Wistar rat hippocampal CA3 region assessed as increase in number of microglia by in situ hybridization after 3 days; type: functional, tissue-based
Method in brief: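 Rats given 10 mg kg⁻¹ i.p.; 3 days later hippocampal sections probed by in situ hybridization with P2Y₆ antisense RNA probe, then stained with anti-Iba1 to identify microglia bearing receptor mRNA in CA3.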

Astrocyte = test: Increase in P2Y6 receptor protein expression in Wistar rat astrocytes; type: functional, cell-based; method in brief: as §2
Microglia [13] = test: Increase in phagocytosis in Wistar rat microglia assessed as uptake of microspheres by FACS; type: functional, cell-based
Method in brief: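 Cultured primary rat microglia incubated 20 min with fluorescent latex beads plus agonist (5–1,000 μM); bead uptake quantified by flow cytometry; three experiments.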

Microglia [14] = test: Reversal of drug-induced phagocytosis in Wistar rat microglia at 100 uM in presence of U73122; type: functional, cell-based
Method in brief: (§5)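 Rat primary cultured microglia stimulated with 100 μM UDP, with or without reactive blue 2 (30–100 μM), suramin (300 μM), MRS2578 (0.01–3 μM), thapsigargin (1 μM), staurosporine (5 μM) or U73122 (10 μM). Uptake of fluorescent latex microspheres during the 20-min incubation is quantified by FACS. Values are means ± s.e.m.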

[15] = molecular target: P2Y purinoceptor 6 (Rattus norvegicus) (UniProt Q63371); test: Activity at P2Y6 receptor in Wistar rat microglia assessed as inhibition of intracellular calcium concentration at 100 uM after 300 secs by ratiometric fura-2 fluorescence method in presence of U73122; type: functional, cell-based
Chain of P2Y purinoceptor 6 (Rattus norvegicus) (Q63371 whole entry): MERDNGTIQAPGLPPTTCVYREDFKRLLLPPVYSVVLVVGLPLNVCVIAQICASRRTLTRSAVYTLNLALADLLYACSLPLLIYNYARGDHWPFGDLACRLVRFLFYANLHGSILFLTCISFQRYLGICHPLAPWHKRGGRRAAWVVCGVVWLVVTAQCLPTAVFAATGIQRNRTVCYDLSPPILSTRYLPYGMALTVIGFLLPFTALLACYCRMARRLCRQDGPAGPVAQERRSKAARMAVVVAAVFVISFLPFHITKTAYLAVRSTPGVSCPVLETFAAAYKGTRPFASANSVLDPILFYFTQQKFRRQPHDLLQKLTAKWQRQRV
Method in brief: (§6)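 Cultured rat primary microglia. Intracellular Ca2+ measured as the change in the 340/380 nm Fura-2 fluorescence ratio after stimulation with 100 μM UDP, alone or with inhibitors. The maximal UDP-alone response is the control, and responses are expressed as percent of control. Values are means ± s.e.m. of 24–36 cells from at least three independent experiments.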

Microglia [16] = test: Effect on formation of phagosome-like vacuoles in Wistar rat microglia at 100 uM after 5 mins; type: functional, cell-based
Method in brief: (§7)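 Rat primary cultured microglia stimulated for 5 min with 100 μM UDP or 10 μM ATP, then fixed, permeabilized and stained with phalloidin. Membrane ruffles and other actin structures are assessed by microscopy.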

Microglia [17] = test: Reversal of drug-induced of phagocytosis in Wistar rat microglia at 100 uM in presence of suramin; type: functional; method in brief: as §5
Microglia [18] = test: Effect on formation of filopodia-like protrusions in Wistar rat microglia at 100 uM after 5 mins; type: functional, cell-based; method in brief: as §7
[19] = molecular target: P2Y purinoceptor 6 (Rattus norvegicus) (UniProt Q63371); test: Agonist activity at P2Y6 receptor in Wistar rat microglia assessed as increase in intracellular calcium concentration by ratiometric fura-2 fluorescence method; type: functional, cell-based
Method in brief: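 Rat primary cultured microglia loaded with Fura-2. The rise in [Ca2+]i is read as the change in the 340/380 nm fluorescence ratio. UDP is applied over a concentration range, and the fraction of responding cells is also scored.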

[20] = molecular target: T1, Cysteinyl leukotriene receptor 1 (Rattus norvegicus) (UniProt Q924T8); test: Agonist activity at CysLT1 receptor in Wistar rat microglia assessed as increase in intracellular calcium concentration at 30 uM by ratiometric fura-2 fluorescence method; type: functional, cell-based
T1 sequence (whole entry): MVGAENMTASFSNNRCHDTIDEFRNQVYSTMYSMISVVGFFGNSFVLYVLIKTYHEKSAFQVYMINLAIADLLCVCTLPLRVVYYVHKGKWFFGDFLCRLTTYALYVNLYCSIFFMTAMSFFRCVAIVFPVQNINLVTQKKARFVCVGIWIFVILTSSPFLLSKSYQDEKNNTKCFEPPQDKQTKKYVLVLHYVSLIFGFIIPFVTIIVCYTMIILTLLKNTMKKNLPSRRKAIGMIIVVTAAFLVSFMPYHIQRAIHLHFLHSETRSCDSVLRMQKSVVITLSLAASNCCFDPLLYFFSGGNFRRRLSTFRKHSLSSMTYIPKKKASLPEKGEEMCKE

Microglia [21] = test: Reversal of drug-induced phagocytosis in Wistar rat microglia at 100 uM in presence of staurosporine; type: functional, cell-based; method in brief: as §5
Microglia [22] = test: Reversal of drug-induced phagocytosis in Wistar rat microglia at 100 uM in presence of MRS2578; type: functional; method in brief: as §5
[23] = molecular target: P2Y purinoceptor 6 (Rattus norvegicus) (UniProt Q63371); test: Effect on P2Y6 receptor-mediated cell motility in Wistar rat microglia at 100 uM by chemotaxis assay
Method in brief: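 Chemotaxis of cultured primary rat microglia toward agonist (100 μM) assessed in a Dunn chemotaxis chamber.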

Microglia [24] = test: Reversal of drug-induced phagocytosis in Wistar rat microglia at 100 uM in presence of thapsigargin; type: functional, cell-based; method in brief: as §5
[25] = molecular target: P2Y purinoceptor 6 (Rattus norvegicus) (UniProt Q63371); test: Effect on P2Y6 receptor-mediated cell motility in Wistar rat microglia assessed as formation of lamellipodia-like membrane ruffles at 100 uM after 5 mins; method in brief: as §7
[26] = molecular target: P2Y purinoceptor 6 (Rattus norvegicus) (UniProt Q63371); test: Activity at P2Y6 receptor in Wistar rat microglia assessed as inhibition of intracellular calcium concentration at 100 uM in presence of suramin by ratiometric fura-2 fluorescence method; type: functional, cell-based; method in brief: as §6
[27] = molecular target: P2Y purinoceptor 6 (Rattus norvegicus) (UniProt Q63371); test: Activity at P2Y6 receptor in Wistar rat microglia assessed as inhibition of intracellular calcium concentration at 100 uM after 600 secs by ratiometric fura-2 fluorescence method in presence of xestospongin C; type: functional, cell-based; method in brief: as §6
[28] = molecular target: P2Y purinoceptor 6 (Rattus norvegicus) (UniProt Q63371); test: Activity at P2Y6 receptor in Wistar rat microglia assessed as inhibition of intracellular calcium concentration at 100 uM after 600 secs by ratiometric fura-2 fluorescence method in presence of thapsigargin; type: functional, cell-based; method in brief: as §6
Microglia [29] = test: Induction of phagocytosis in Wistar rat microglia assessed as uptake of microspheres after 20 mins by FACS; type: functional, cell-based; method in brief: as §1
Microglia [30] = test: Reversal of drug-induced of phagocytosis in Wistar rat microglia at 100 uM in presence of reactive blue 2; type: functional; method in brief: as §5
[31] = molecular target: P2Y purinoceptor 6 (Rattus norvegicus) (UniProt Q63371); test: Activity at P2Y6 receptor in Wistar rat microglia assessed as inhibition of intracellular calcium concentration at 100 uM by ratiometric fura-2 fluorescence method in presence of MRS2578; type: functional, cell-based; method in brief: as §6
Microglia [32] = test: Effect on formation of phagocytotic cup in Wistar rat microglia at 100 uM after 5 mins; type: functional, cell-based; method in brief: as §7
Microglia [33] = test: Effect on formation of F-actin aggregation in Wistar rat microglia at 100 uM after 5 mins; type: functional, cell-based; method in brief: as §7
[34] = molecular target: P2Y purinoceptor 6 (Rattus norvegicus) (UniProt Q63371); test: Activity at P2Y6 receptor in Wistar rat microglia assessed as inhibition of intracellular calcium concentration at 100 uM by ratiometric fura-2 fluorescence method in presence of reactive blue 2; type: functional, cell-based; method in brief: as §6
[35] = molecular target: P2Y purinoceptor 6 (Rattus norvegicus) (UniProt Q63371); test: Effect on P2Y6 receptor-mediated cell motility in Wistar rat microglia assessed as formation of lamellipodia-like membrane ruffles at 10 uM after 5 mins
Method in brief: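 Cultured primary rat microglia stimulated 5 min with agonist, then fixed, permeabilized and phalloidin-stained; lamellipodia-like membrane ruffles scored by microscopy.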

Measured: Activity

Nc1nc2c(ncn2[C@@H]2O[C@H](COP(=O)(O)OP(=O)(O)O)[C@@H](O)[C@H]2O)c(=O)[nH]1
49.7%: [1]

Nc1ncnc2c1ncn2[C@@H]1O[C@H](COP(=O)(O)OP(=O)(O)O)[C@@H](O)[C@H]1O [ADENOSINE DIPHOSPHATE]
0.3%: [1]

C=C(C)[C@H]1CN[C@H](C(=O)O)[C@H]1CC(=O)O [KAINIC ACID]
active: Microglia [2] | Hippocampus [4] | Hippocampus [5] | Hippocampus [7] | Rattus norvegicus | Neuron [8] tde | Microglia [9] | Hippocampus [10] | Neuron [11] | Hippocampus [12] | Microglia [13]
inactive: Neuron [3] | Astrocyte
10.5 µM: Neuron [6]

O=c1ccn([C@@H]2O[C@H](COP(=O)(O)OP(=O)(O)O)[C@@H](O)[C@H]2O)c(=O)[nH]1
inactive: [23] | [25]
active: Microglia [14] | [15] | Microglia [16] | Microglia [17] | Microglia [18] | [19] Dose-dependent effect | [20] | Microglia [21] | Microglia [22] | Microglia [24] | [26] | [27] | [28] | Microglia [29] Dose-dependent effect | Microglia [30] | [31] | Microglia [32] | Microglia [33] | [34]

Nc1ncnc2c1ncn2[C@@H]1O[C@H](COP(=O)(O)OP(=O)(O)OP(=O)(O)O)[C@@H](O)[C@H]1O
active: [35] | [23]
